Our source for the ED50, MIC and Ratio values is ChEMBL document CHEMBL3244183, “Synthesis and antibacterial activity of isomeric 6- and 7-acetyl-3-methyl-2- quinoxalinecarbozamide 1,4-dioxides” (1978).

Common to all, as to assay type: functional
Test [1] deals with Escherichia coli. Briefly: Antimicrobial activity against Escherichia coli infected in mouse compound administered subcutaneously at 0.5 hr, 4 hrs and 24 hrs post infection. To be noted: sc, read-out: PD50. In a few lines: (§1)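 Male and female mice, 11–13 g. Acute systemic infection by intraperitoneal inoculation of 1–10 times the organism count killing 100% of untreated mice in 4 days; standardized cultures suspended in 5% hog gastric mucin. Treated 0.5 h after infection, again at 4.0 h and at 24 h. PD50 (50% protective dose) calculated by probit method.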

The test system of test [2] is Streptococcus pyogenes. Put plainly: Antimicrobial activity against Streptococcus pyogenes infected in mouse compound administered subcutaneously at 0.5 hr, 4 hrs and 24 hrs post infection. To be noted: sc, read-out: PD50. In a few lines:
(§2)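 Infections in male and female mice (11–13 g), given intraperitoneally at one to ten times the inoculum lethal to all nonmedicated mice within 4 days. Standardized cultures were suspended in brain-heart infusion broth. Doses were given at 0.5, 4.0 and 24 h post-infection. The 50% protective dose was derived by probit analysis.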

The subject of test [3] is Pasteurella multocida. Briefly: Antimicrobial activity against Pasteurella multocida measured after overnight incubation by susceptibility test. An outline of the steps: (§3)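 MIC by agar dilution: about 10^4 organisms applied with a replicating device onto brain-heart infusion agar holding twofold dilutions of drug; plates incubated overnight at 37 °C under anaerobic conditions (Gas Pak environment); MIC read as lowest inhibiting concentration.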

For test [4], the system named is Pasteurella multocida. Put plainly: Antimicrobial activity against Pasteurella multocida infected in mouse compound administered subcutaneously at 0.5 hr, 4 hrs and 24 hrs post infection. The note with it: sc, read-out: PD50. In a few lines:
as §2

The test system of test [5] is Streptococcus pyogenes. Put plainly: Antimicrobial activity against Streptococcus pyogenes infected in mouse compound administered orally at 0.5 hr, 4 hrs and 24 hrs post infection. The note with it: po, read-out: PD50. In a few lines: as §2
Test [6] has as its system Salmonella enterica. Put plainly: Antimicrobial activity against Salmonella choleraesuis infected in mouse compound administered subcutaneously at 0.5 hr, 4 hrs and 24 hrs post infection. The note with it: sc, read-out: PD50. In a few lines: as §1
Test [7] deals with Pasteurella multocida. Put plainly: Antimicrobial activity against Pasteurella multocida infected in mouse compound administered orally at 0.5 hr, 4 hrs and 24 hrs post infection. The note with it: po, read-out: PD50. An outline of the steps:
as §2

The test system of test [8] is Escherichia coli. Briefly: Antimicrobial activity against Escherichia coli infected in mouse compound administered orally at 0.5 hr, 4 hrs and 24 hrs post infection. The note with it: po, read-out: PD50. In a few lines:
as §1

The subject of test [9] is Salmonella enterica. Put plainly: Antimicrobial activity against Salmonella choleraesuis measured after overnight incubation by susceptibility test. An outline of the steps: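 MIC by agar dilution: about 10^4 organisms applied with a replicating device onto brain-heart infusion agar containing twofold dilutions of the quinoxaline 1,4-dioxide; incubated overnight at 37 °C under anaerobic conditions (Gas Pak).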

Test [10] deals with Escherichia coli. Put plainly: Antimicrobial activity against Escherichia coli measured after overnight incubation by susceptibility test. An outline of the steps: as §3
In test [11] the test system is Streptococcus pyogenes. Put plainly: Antimicrobial activity against Streptococcus pyogenes measured after overnight incubation by susceptibility test. In a few lines:
as §3

For test [12], the system named is Salmonella enterica. Put plainly: Antimicrobial activity against Salmonella choleraesuis infected in mouse compound administered orally at 0.5 hr, 4 hrs and 24 hrs post infection. To be noted: po, read-out: PD50. In a few lines:
as §1

Test [13] has as its system Streptococcus pyogenes. Briefly: Ratio of PD50 for Streptococcus pyogenes infected in po dosed mouse to PD50 for Streptococcus pyogenes infected in sc dosed mouse.
Test [14] has as its system Escherichia coli. Put plainly: Ratio of PD50 for Escherichia coli infected in po dosed mouse to PD50 for Escherichia coli infected in sc dosed mouse.
Test [15] has as its system Pasteurella multocida. Put plainly: Ratio of PD50 for Pasteurella multocida infected in po dosed mouse to PD50 for Pasteurella multocida infected in sc dosed mouse.
Test [16] has as its system Salmonella enterica. Briefly: Ratio of PD50 for Salmonella choleraesuis infected in po dosed mouse to PD50 for Salmonella choleraesuis infected in sc dosed mouse.

Converted amounts (≈) assume the structure as drawn.

For orientation: MIC means the lowest concentration that inhibits growth of the organism. Higher therefore signals a need for much substance. With `CC(=O)c1ccc2c(c1)[n+]([O-])c(C)c(C(N)=O)[n+]2[O-]`, the ED50 in test [1] is 10.9 mg/kg; in test [2], 54 mg/kg; in [4] it was 11.7 mg/kg; in test [5], 70 mg/kg; in test [6] it was 7.6 mg/kg; in test [7], 13.6 mg/kg. Besides, the ED50 is 12.6 mg/kg in test [8] and 9.9 mg/kg in test [12]. Further, the MIC is 0.39 mg/L (≈ 1.49 µM) in test [3], 0.39 mg/L (≈ 1.49 µM) in test [9], 0.39 mg/L (≈ 1.49 µM) in [10] and 0.19 mg/L (≈ 0.727 µM) in test [11].

Regarding `CC(=O)c1ccc2c(c1)[n+]([O-])c(C(N)=O)c(C)[n+]2[O-]`, the Ratio in [13], in [14], in [15] and in test [16] was 2 throughout. For the same molecule, the ED50 came out at 5.6 mg/kg in test [1]; 9.2 mg/kg in [2]; 7.7 mg/kg in test [4]; 15 mg/kg in test [5]; 4.5 mg/kg in [6]; 12.7 mg/kg in test [7]. Besides, the ED50 in test [8] was found to be 13 mg/kg; in [12], 9.1 mg/kg. The MIC stood at 0.19 mg/L (≈ 0.727 µM) in test [3], 0.19 mg/L (≈ 0.727 µM) in [9], 0.39 mg/L (≈ 1.49 µM) in test [10] and 0.39 mg/L (≈ 1.49 µM) in [11].
